In PMC3150610 (Journal of medicinal chemistry, 2011):

Legend:
[1] = target: Human α-thrombin (Homo sapiens, UniProt P00734); assay type: biochemical; settings: for fold weaker thrombin inhibition of di-sulfated dimers: comparator not given; for fold change in IC50 (weaker) relative to 12a: comparator 12a
[2] = target: human thrombin (Homo sapiens, UniProt P00734); assay: Michaelis-Menten kinetics of Spectrozyme TH hydrolysis by thrombin; assay type: biochemical; settings: for VMAX of Spectrozyme TH hydrolysis: pH 7.4
In short: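 Human α-thrombin (5–10 nM) with Spectrozyme TH at 10 to 600 μM, at fixed test compound levels of 0–30 μM. Run in 20 mM Tris-HCl, pH 7.4, at 37 °C. Initial rate taken from the linear rise in A405 while under 10% of substrate was consumed. Data fitted to the Michaelis-Menten equation for KM and VMAX.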

[3] = tested on: citrated human plasma; assay: Prothrombin time; settings: thromboplastin initiator
In short: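 Test compound brought up in citrated human plasma and held 30 s at 37 °C. Pre-warmed thromboplastin (reconstituted per manufacturer, 37 °C) then added and clotting time read on a fibrometer in a one-stage assay. Deionized water served as the no-anticoagulant control. Run in duplicate. Quadratic trendline fit gave the concentration doubling PT.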

[4] = tested on: citrated human plasma; assay: Activated partial thromboplastin time; settings: ellagic acid initiator
In short: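 Test compound in citrated human plasma with pre-warmed APTT reagent (0.2% ellagic acid), incubated 4 min. Clotting started with 25 mM CaCl2 at 37 °C and time to clot read on a fibrometer. One-stage recalcification format, each assay in duplicate. Clotting time versus concentration fitted to a quadratic trendline to get the concentration that doubles APTT.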

SMILES: CCOC(=O)c1c(C)oc2cc(OCc3oc4cc(OC)c(OS(=O)(=O)[O-])cc4c3C(=O)OCC)c(OS(=O)(=O)[O-])cc12.[Na+].[Na+] [compound 17]
- fold weaker thrombin inhibition of di-sulfated dimers [1]: 6–17 fold

SMILES: CCOC(=O)c1c(C)oc2cc(OC)c(OCc3oc4cc(OC)c(OS(=O)(=O)[O-])cc4c3C(=O)OCC)cc12.[Na+] [12a]
- mechanism of thrombin inhibition ([2]; Michaelis-Menten kinetics): non-competitive, allosteric mechanism
- VMAX of Spectrozyme TH hydrolysis ([2]; in presence of 1.5 μM 12a): 97 ± 13 mAUmin^−1μM^−1
- VMAX of Spectrozyme TH hydrolysis ([2]; in presence of 3.0 μM 12a): 107 ± 14 mAUmin^−1μM^−1
- VMAX of Spectrozyme TH hydrolysis ([2]; in presence of 10.5 μM 12a): 73 ± 13 mAUmin^−1μM^−1
- VMAX of Spectrozyme TH hydrolysis ([2]; in presence of 30 μM 12a): 66 ± 6 mAUmin^−1μM^−1
- decrease in maximal velocity of reaction ([2]; upon approximately 50% saturation of the enzyme): ~ 34%

SMILES: CCOC(=O)c1c(C)oc2cc(OC)c(OCc3oc4cc(OS(=O)(=O)[O-])c(OS(=O)(=O)[O-])cc4c3C(=O)OCC)cc12.[Na+].[Na+] [compound 18]
- fold weaker thrombin inhibition of di-sulfated dimers [1]: 6–17 fold

SMILES: COCCOC(=O)c1c(C)oc2cc(OC)c(OCc3oc4cc(OC)c(OS(=O)(=O)[O-])cc4c3C(=O)OCCOC)cc12.[Na+] [12d]
- fold change in IC50 (weaker) relative to 12a [1]: 6.2 fold

SMILES: COC(=O)c1c(C)oc2cc(OC)c(OCc3oc4cc(OC)c(OS(=O)(=O)[O-])cc4c3C(=O)OC)cc12.[Na+] [12b]
- concentration required to double PT (2×PT) [3]: 850 to 2100 µM

SMILES: COc1cc2oc(C)c(C(=O)O)c2cc1OCc1oc2cc(OC)c(OS(=O)(=O)[O-])cc2c1C(=O)O.[Na+] [compound 15]
- fold change in IC50 (weaker) relative to 12a [1]: 6.2 fold

SMILES: COc1cc2oc(C)c(C(=O)OC(C)(C)C)c2cc1OCc1oc2cc(OC)c(OS(=O)(=O)[O-])cc2c1C(=O)OC(C)(C)C.[Na+] [12c]
- fold improvement of inhibition potency with lipophilicity of 3-ester ([1]; across 12a, 12b, 12c): 8.2 fold
- concentration required to double APTT (2×APTT) [4]: 355 to 1250 µM

SMILES: CCOC(=O)c1c(COc2cc3c(C(=O)OCC)c(CN4CCOCC4)oc3cc2OC)oc2cc(OC)c(OS(=O)(=O)[O-])cc12.[Na+] [compound 13]
- fold change in IC50 (weaker) relative to 12a [1]: 2.2 fold

SMILES: CCOC(=O)c1c(C)oc2cc(OCC)c(OCc3oc4cc(OCC)c(OS(=O)(=O)[O-])cc4c3C(=O)OCC)cc12.[Na+] [12e]
- concentration required to double APTT (2×APTT) [4]: 355 to 1250 µM

SMILES: CCOC(=O)c1c(C)oc2cc(OC(C)C)c(OCc3oc4cc(OC(C)C)c(OS(=O)(=O)[O-])cc4c3C(=O)OCC)cc12.[Na+] [12f]
- fold increase in potency, ethyl to isopropyl at 6-position ([1]; 12f versus 12e): ~4 fold

SMILES: COc1cc2oc(C)c(C(=O)N3CCOCC3)c2cc1OCc1oc2cc(OC)c(OS(=O)(=O)[O-])cc2c1C(=O)N1CCOCC1.[Na+] [compound 14]
- fold loss of affinity from t-butyl ester dimer ([1]; comparator printed as dimer 2c): more than 270 fold
